Bioassay records deposited in PubChem BioAssay by several laboratories.
This is a sample that favours compounds with a hit; in the whole collection about 2.2% have one here.
Scp-1 inhibitor – Scp-1 phosphatase inhibitors, primary screen, biochemical, colorimetric, uHTS. Carboxy-terminal domain RNA polymerase II polypeptide A small phosphatase 1 (Homo …. 340,000 tested, 0.88% active. inhibition, % at 20 µM. Recombinant Scp1, phosphopeptide, malachite green phosphate absorbance;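 active = inhibition above about 50% at 20 µM, limit read from the data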
Target sequence (Q9GZU7 76-261 limits assumed): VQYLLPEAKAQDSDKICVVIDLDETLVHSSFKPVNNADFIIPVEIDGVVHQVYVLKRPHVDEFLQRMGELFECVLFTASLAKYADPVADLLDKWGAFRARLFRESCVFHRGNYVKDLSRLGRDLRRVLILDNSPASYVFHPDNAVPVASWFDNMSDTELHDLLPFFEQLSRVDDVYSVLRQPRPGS
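Test system: SCP-1 phosphatase catalytic domain, residues 76-261; measured by: colorimetric phosphate reagent with accelerator and stabiliser, absorbance at 630 nm; timing: enzyme reaction 45 min at room temperature, colour 5 min, stabilisation 30 min; also added: Phosphorylated 17-residue peptide substrate; compound dosing: one concentration, 20 µM, with 1.0% DMSO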
SUMO1-SIM PPI – modulators of SUMO1 protein-protein interactions, primary screen, biochemical, uHTS; inhibition, % at 20 µM; Small ubiquitin-related modifier 1 (Homo sapiens), P63165; 360,000 tested, 0.33% active; SUMO1 binding to a labelled peptide, TR-FRET, 1 h; in the data active = inhibition above about 37%
Target sequence (P63165 whole entry, looked up): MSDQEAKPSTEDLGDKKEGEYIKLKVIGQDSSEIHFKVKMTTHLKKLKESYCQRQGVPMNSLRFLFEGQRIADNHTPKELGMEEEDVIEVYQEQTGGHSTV
LMPTP inh – LMPTP phosphatase inhibitors, primary screen, biochemical, fluorescence intensity, uHTS. inhibition, % at 20 µM. 360,000 tested, 0.22% active. recombinant LMPTP-A, OMFP fluorogenic substrate. AID 651560, 2012. Low molecular weight phosphotyrosine protein phosphatase (Homo sapiens), P24666;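 active = compounds that cut the enzyme signal by at least half of the control window in the single-dose screen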
Target sequence (P24666 whole entry, looked up): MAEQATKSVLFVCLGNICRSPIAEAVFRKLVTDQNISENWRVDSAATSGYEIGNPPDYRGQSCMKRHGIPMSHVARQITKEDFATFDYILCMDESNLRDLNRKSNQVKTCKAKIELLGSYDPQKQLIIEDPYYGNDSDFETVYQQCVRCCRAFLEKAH
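Test system: LMPTP-A phosphatase enzyme; input: 0.625 nM LMPTP-A final; reagent: OMFP substrate, 400 µM final; compound dosing: 20 µM single dose, 3% DMSO; incubation: 50 min dark incubation at room temperature; measured by: endpoint fluorescence intensity from OMFP dephosphorylation; measure: % inhibition relative to no-enzyme and uninhibited control wells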
STEP inh – STEP phosphatase inhibitors, primary screen, biochemical, fluorescence intensity, uHTS. Tyrosine-protein phosphatase non-receptor type 5 (Homo sapiens), P54829. recombinant STEP, OMFP fluorogenic substrate. inhibition, % at 20 µM. 360,000 tested, 0.25% active. AID 588621, 2011;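 active = inhibition at 20 µM, scaled per plate between control wells, above about 37%, limit read from the data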
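System: STEP phosphatase, cell-free reaction; Buffer or medium: Bis-Tris pH 6.0 buffer with DTT, detergent; Incubation: 20 min at room temperature, dark; Measured by: fluorescence, 480/540 nm.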
DNMT1 block – human DNMT1 methyltransferase inhibitors, primary screen, biochemical, molecular beacon, fluorescence, HinP1I cleavage, uHTS | DNA (cytosine-5)-methyltransferase 1 (Homo sapiens), P26358 | inhibition (reported as % activation of signal), % at 10 µM | 360,000 tested, 0.83% active | AID 588458, 2011; in the data active = inhibition above about 50%
GRK2 inh – compounds blocking aptamer binding on GRK2 – biochemical, human GRK2, bead flow cytometry, HTS, primary screen; Beta-adrenergic receptor kinase 1 (Homo sapiens), P25098; inhibition of aptamer binding, % at 10 µM; FAM-aptamer displacement from GRK2; 330,000 tested, 0.59% active;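 active = inhibition of aptamer binding above 40%, roughly 3 SD of noise, on plates passing a quality check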;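 also: median bead fluorescence of bound FAM aptamer so fluorescent compounds give negative values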
GRK2 CP1 – GRK2 aptamer-displacing inhibitors, retest, confirmation, biochemical, cherry pick 1, bead flow cytometry; shares compounds with GRK2 inh; bead-bound GRK2, FAM-aptamer displacement; aptamer displacement, % at 10 µM; 2,000 tested, 4% active; AID 504451, 2011;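 active = aptamer displacement above 40%, near three times the noise of non-fluorescent compounds, on plates passing quality checks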;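 also: negative values mostly reflect intrinsic compound fluorescence rather than true enhancement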
FAM quench CP1 – counter-screen for GRK2 aptamer inhibitors: fluorescent aptamer quenchers; shares compounds with GRK2 inh; Carboxyfluorescein RNA aptamer on beads, flow cytometry quenching; stronger effect = lower value; fluorescence response (% of DMSO), % at 10 µM; 2,000 tested, under 10 active; AID 504580;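 active = compounds that quench the bead-bound fluorescent RNA probe, cutting fluorescence to under half of the solvent control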;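 also: counterscreen run without GRK2 so only probe quenching by compound is measured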
GRK2 CP2 – GRK2 aptamer-displacing inhibitors, hit retest, confirmation, biochemical, cherry pick 2, bead flow cytometry; shares compounds with GRK2 inh; bead-bound GRK2, FAM-aptamer displacement; inhibition of aptamer binding, % at 10 µM; 360 tested, under 10 active;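 active = inhibition of aptamer binding above 40%, about triple the noise seen with nonglowing compounds, on plates passing quality control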;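 also: negative values mostly come from compounds that fluoresce themselves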
FAM quench CP2 – counter-screen for GRK2 binding hits: quenchers of fluorescent RNA aptamer; fluorescence response vs DMSO, % at 10 µM; shares compounds with GRK2 inh; carboxyfluorescein RNA aptamer beads, flow cytometry quenching; stronger effect = lower value; 360 tested, under 10 active;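 active = response vs DMSO under 50%, meaning signal dropped by over half, treated as fluorescence quencher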;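 also: labelled aptamer on streptavidin beads without GRK2 as a quench counter-screen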
Scp1 confirm – Scp-1 phosphatase inhibitors, retest, confirmation, biochemical, colorimetric, single concentration; 2,500 tested, 61% active; inhibition, % at 20 µM; recombinant SCP-1 catalytic domain, phosphate release, malachite green absorbance; AID 540281, 2011; shares compounds with Scp-1 inhibitor
Scp-1 MG ctr – colorimetric readout interference by compounds, confirmation, artefact control for Scp-1 inhibitor project, biochemical, single concentration; 2,500 tested, under 10 active; AID 540313, 2011; shares compounds with Scp-1 inhibitor; Colorimetric interference counterscreen, malachite green absorbance 630 nm; apparent inhibition (interference), % at 20 µM;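 also: compounds added after enzyme reaction finished so only phosphate colour detection is probed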
Scp1 DSF – Scp-1 binding by thermal shift, confirmation, orthogonal assay for Scp-1 inhibitor project, biophysical, differential scanning fluorimetry | 1,500 tested, 25% active | shares compounds with Scp-1 inhibitor | Recombinant SCP1, Sypro Orange thermal shift Tm | AID 540329, 2011 | thermal shift relative to vanadate control, % at 40 µM;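 active = substances whose mean melting-temperature shift, as a percentage of the reference inhibitor's shift, reaches about 5.3%, limit read from the data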
Hits are given with their value; . = inactive; / = no result given.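 The calls were made as follows, unless noted: active = inhibition of at least 30% at 20 µM; inactive = the rest.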

SMILES | Scp-1 inhibitor | SUMO1-SIM PPI | LMPTP inh | STEP inh | DNMT1 block | GRK2 inh | GRK2 CP1 | FAM quench CP1 | others
Cc1ccccc1CNC(=O)c1ccc2nc([C@@H]3O[C@H](CO)[C@H](O)[C@H](O)[C@H]3O)[nH]c2c1 | / | . | . | . | . | / | / | /
CCCCNC(=O)c1ccccc1SCC(=O)NC1CCCCCCC1 | . | . | . | . | . | 61 | . | .
COc1ccccc1N1CCN(C(=O)C(C)CS(=O)(=O)c2ccc3c(c2)NC(=O)CS3)CC1 (stereo unspecified) | 59 | . | . | . | . | 54 | / | / | GRK2 CP2=.;FAM quench CP2=.;Scp1 confirm=63;Scp-1 MG ctr=.;Scp1 DSF=.
CCOCCc1nnc(NC(=O)C2CC(=O)N(c3ccc(OCC)cc3)C2)s1 (stereo unspecified) | . | . | . | . | . | 93.0 | . | .
C#CCOCCOCCOCCNc1nc(N2CCN(C(=O)[C@H](Cc3cc4ccccc4[nH]3)n3cc([C@@H](N)CC(C)C)nn3)CC2)nc(N2CCN(C(=O)[C@H](Cc3cc4ccccc4[nH]3)n3cc([C@@H](N)CC(C)C)nn3)CC2)n1 | . | . | . | . | . | 70.0 | . | .
CCC(C)c1ccc(S(=O)(=O)N2CCN(C(=O)CN3C(=O)NC(C)(C4CC4)C3=O)CC2)cc1 (stereo unspecified) | / | . | . | . | . | / | / | /
COc1ccc2nc(NC(=O)CSc3nnnn3C3CCCCC3)sc2c1 | . | . | . | . | . | 51 | . | .
CCOc1ccc(CNC(=O)c2cccc(NC(=O)C3=C(C)OCCS3)c2)cc1 | . | . | . | . | . | . | . | .
COc1ccc(CC(=O)OCC(=O)NCc2ccco2)cc1OC | . | . | . | . | . | . | / | /
CCc1cccc(NC(=O)Cn2cc3c(n2)CCCC3)c1 | . | . | . | . | . | . | / | /
CC1CCCC(C)N1C(=O)COC(=O)/C=C/c1ccc(Br)o1 (stereo unspecified) | 92 | . | . | . | . | 43 | . | . | Scp1 confirm=58;Scp-1 MG ctr=.;Scp1 DSF=.
Cc1cccc(C)c1NC(=O)CN(C)C(=O)c1cccc(-n2cccc2)c1 | 68 | . | . | . | . | . | / | / | Scp1 confirm=46;Scp-1 MG ctr=.;Scp1 DSF=.
COc1cc(C2C(C#N)=C(N)Oc3c2ccc2ccccc32)ccc1OCC(=O)Nc1ccc(C)cc1 (stereo unspecified) | . | . | . | . | . | . | . | .
CC1(C(=O)NS(=O)(=O)c2ccccc2Cl)CCN1C(=O)c1ccccc1CCc1ccccc1 (stereo unspecified) | / | . | . | . | . | / | / | /
NC1=NC(=O)/C(=C/c2ccccc2OS(=O)(=O)c2ccccc2)S1 | . | . | . | . | . | . | / | /
Cc1c(NC(=O)CC2NC(=O)NC2=O)c(=O)n(-c2ccccc2)n1C (stereo unspecified) | / | / | / | / | / | . | / | / | Scp1 confirm=.;Scp-1 MG ctr=.
CCOC(=O)[C@]12CCCC=C1N(Cc1ccco1)C(=O)[C@H](CC(=O)N1CCSCC1)C2 | / | . | . | / | / | / | / | /
CCN1CCCC1Cn1cnc2c([nH]c3cccc(Cl)c32)c1=O (stereo unspecified) | . | . | . | . | . | . | / | /
O=C(Nc1ccc2oc(-c3cccnc3)nc2c1)c1ccc2c(c1)OCCO2 | 52 | . | 54 | . | . | 60 | . | . | Scp1 confirm=45;Scp-1 MG ctr=.;Scp1 DSF=.
C[C@H](CO)N1C[C@H](C)[C@@H](CN(C)Cc2ccccc2)Oc2c(NC(=O)c3ccncc3)cccc2C1=O | . | . | . | . | . | . | / | /
Cc1cc2c(=Cc3ccc(N(C)C)cc3)c3ccccc3n2[n+]1C | . | . | . | . | . | / | / | /
Cc1cccc(NC(=O)C2CCCN2S(=O)(=O)c2ccc3c(c2)n(C)c(=O)c(=O)n3C)c1 (stereo unspecified) | . | . | . | . | . | . | / | / | Scp1 confirm=.;Scp-1 MG ctr=.
C/C(=N\OCc1ccccc1C#N)c1cc2ccccc2o1 | . | . | . | . | . | 47.0 | . | .
NC(=O)C1CCN(C(=O)CCc2nc3sc4c(c3c(=O)[nH]2)CCCC4)CC1 | 58 | . | . | . | . | . | / | / | Scp1 confirm=62;Scp-1 MG ctr=.;Scp1 DSF=.
CC(=O)c1ccc(NC(=O)CCS(=O)(=O)c2ccc3c(c2)n(C)c(=O)c(=O)n3C)cc1 | 71 | . | . | . | . | 48 | . | . | GRK2 CP2=.;FAM quench CP2=.;Scp1 confirm=31;Scp-1 MG ctr=.;Scp1 DSF=.
SMILES | Scp-1 inhibitor | SUMO1-SIM PPI | LMPTP inh | STEP inh | DNMT1 block | GRK2 inh | GRK2 CP1 | FAM quench CP1 | others
COc1ccccc1/C=C/C(=O)OCC(=O)N1CCc2ccccc21 | . | . | . | . | . | 95.0 | . | .
CC[n+]1c(/C=C/c2ccc(N(C)C)cc2)ccc2ccccc21 | . | . | . | . | . | . | / | /
COc1cccc(CC2(CO)CCCN(Cc3cn[nH]c3-c3ccc(F)cc3)C2)c1 (stereo unspecified) | . | . | . | . | . | . | . | .
COc1ccc2nc(Nc3nc(CSc4nnnn4-c4ccccc4)cc(=O)[nH]3)nc(C)c2c1 | 83 | . | . | . | . | 46 | . | . | Scp1 confirm=.;Scp-1 MG ctr=.
Fc1cccc2sc(Nc3nc4cc5c(cc4s3)OCO5)nc12 | . | . | . | . | . | . | / | /
Cc1ccc(NC(=O)c2cn(-c3cccc(C)n3)cn2)cc1 | 67 | . | . | . | . | . | / | / | Scp1 confirm=.;Scp-1 MG ctr=.
COc1cccc(CNC(=O)[C@@H]2CCCN2C(=O)[C@@H]2CCCN2C(=O)OC(C)(C)C)c1 | / | . | . | / | / | / | / | /
